CAL PDZ FP-1: inhibitors of human CAL PDZ peptide binding; Q9HD26; purified CAL PDZ, TMR-peptide fluorescence polarization, 1 h; inhibition, % at 24.9 µM; hit rate 0.92% among 300,000; AID 602252;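 active = mean inhibition of at least 30% with at least half of replicates also reaching 30%; inconclusive = no clear call, values can overlap the other calls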;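 note: 0% = DMSO neutral control and 100% = excess unlabeled competitor peptide PRC23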
ERAP1 HTS inh: ERAP1 (human) enzyme inhibition | Q9NZ08 | recombinant ERAP1, Leu-AMC fluorescence, 60 min | inhibition, % at 10.7 µM | hit rate 0.15% among 340,000;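 active = mean replicate inhibition of at least 30%, or all replicates individually reaching that 30% level; inactive = mean below 30% and not every replicate reaching it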;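 note: 0% = neutral control wells and 100% = L-leucinethiol positive control wells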
CAL PDZ FP-2: human CAL PDZ-peptide interaction inhibition | hit rate 0.02% among 330,000 | Q9HD26 | purified CAL PDZ, TMR-peptide fluorescence polarization, 1 h | inhibition, % at 20 µM | AID 504414;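 active = highest replicate inhibition of at least 40%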;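 note: plate controls were DMSO neutral control wells for no effect and unlabeled competitor peptide control wells for full effect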
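Material: tagged CAL PDZ domain; buffer or medium: 25 mM sodium phosphate pH 7.4, 150 mM NaCl, TCEP, IgG, Thesit; compound dosing: single point, 20 µM; schedule: 1 h incubation at room temperature before polarization reading; measured by: FP readout, S and P plane fluorescence; read-out basis: percent inhibition from loss of millipolarization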
SIRT5 block: blocks human SIRT5 desuccinylation of peptide; Q9NXA8; Purified SirT5, succinyl-peptide AMC, trypsin-coupled fluorescence; inhibition, % at 15 µM; hit rate 1.1% among 330,000; AID 652115; in the data active = inhibition above about 15%; inconclusive = no clear call, values can overlap the other calls
Target sequence (Q9NXA8 whole entry, looked up): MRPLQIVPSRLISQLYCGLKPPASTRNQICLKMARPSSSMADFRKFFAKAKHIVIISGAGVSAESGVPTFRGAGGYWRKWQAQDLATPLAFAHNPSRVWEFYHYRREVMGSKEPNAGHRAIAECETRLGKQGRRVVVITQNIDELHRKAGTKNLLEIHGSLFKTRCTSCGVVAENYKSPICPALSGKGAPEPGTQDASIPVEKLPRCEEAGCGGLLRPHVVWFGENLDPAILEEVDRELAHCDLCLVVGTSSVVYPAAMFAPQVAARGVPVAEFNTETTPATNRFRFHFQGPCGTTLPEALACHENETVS
S100A4 MyoIIA: S100A4-myosin IIA interaction inhibition; P26447; S100A4/TAMRA-MyoIIA peptide fluorescence polarization; inhibition, % at 10.7 µM; hit rate 0.14% among 360,000; AID 652163;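 active = mean inhibition of at least 70% across replicates, with every replicate also reaching that level; inconclusive = mean inhibition reaches 70% but some replicates fall short; inactive = mean inhibition below 70%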
Target sequence (P26447 whole entry, looked up): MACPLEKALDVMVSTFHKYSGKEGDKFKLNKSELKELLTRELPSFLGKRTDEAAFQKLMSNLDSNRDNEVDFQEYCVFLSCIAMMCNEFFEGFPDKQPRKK
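System – human S100A4 monomer protein, biochemical binding assay · Buffer or medium – Calcium-containing HEPES buffer, pH 7.2 · Timing – 5 min between mix addition and reading · Also added – TAMRA-labelled myosin IIA heavy-chain peptide probe, 5 nM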
DENV2 CPE rescue: protects cells from dengue virus 2 cytopathic effect; DENV2-infected cells, cytopathic effect rescue, plate reader; CPE inhibition, % at 9.99 µM; hit rate 1.7% among 350,000; AID 651640; in the data active = CPE inhibition above about 20%, passing the limit was not always enough; inconclusive = no clear call, values can overlap the other calls; tested in BHK-21 cells;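 note: 0% = median of neutral control wells and 100% = median of positive control wells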
Starred values were filed as active, the others as inactive; u = inconclusive; x = no result given; ! = not confirmed by another sample. A selection: hits, their analogues and other compounds. The true share with any hit is near 2.9%.

SMILES | CAL PDZ FP-1 | ERAP1 HTS inh | CAL PDZ FP-2 | SIRT5 block | S100A4 MyoIIA | DENV2 CPE rescue
O=C(C1=C[C@H](c2ccc3c(c2)OCO3)C[C@H](OCCCCO)O1)N1CCN(Cc2ccc3c(c2)OCO3)CC1 | -5.9 | 0.1 | -1.0 | -7.9 | -2.6 | 44.1*
COc1ccc(Br)cc1CN1CCC(N2CCCC2)CC1 | 0.7 | 1.8 | -1.6 | 1.5 | -2.2 | 25.3*
O=C(NNC(=O)c1cccs1)c1ccccc1 | 2.3 | -1.4 | -1.2 | 2.6 | 2.1 | -6.3
COc1ccc2c3c([nH]c2c1)[C@@H](CO)N(C(=O)Nc1ccc(F)cc1)CC31CN(C(=O)Cc2ccncc2)C1 | x | 2.3 | x | x | 22.9 | -6.5
Cc1nnc(SCc2ccccc2C#N)n1-c1ccccc1 | -5.1 | x | x | x | x | x
C[C@H]1CN([C@@H](C)CO)C(=O)c2cc(NC(=O)Cn3cnnn3)ccc2O[C@@H]1CN(C)C | x | 0.3 | x | -1.5 | 3.4 | u
CCCC(=O)Nc1ccc2c(c1)c1ccccc1n2CC | -3.5 | 0.6 | -0.1 | -3.2 | -2.2 | -4.7
O=C(Nc1cc(F)ccc1F)N[C@@H]1C=C[C@H](CC(=O)N2CCc3ccccc3C2)O[C@H]1CO | x | -0.1 | x | 3.0 | -0.1 | 2.4
Cc1noc(C)c1S(=O)(=O)N(C)C[C@H]1Oc2ccc(NS(=O)(=O)c3cn(C)cn3)cc2CC(=O)N([C@H](C)CO)C[C@H]1C | x | -0.2 | x | -3.3 | 7.2 | -7.9
CCn1cc(CNc2nc3nonc3nc2N2CCCCC2)cn1 | 72.0* | 1.3 | -0.6 | -0.7 | 7.9 | -1.3
CCN1[C@@H]2c3ccc(-c4cccnc4)c(=O)n3C[C@@H]2[C@@H](CO)[C@@H]1C(=O)NC1CCCCC1 | x | -1.2 | x | 3.2 | 0.5 | 4.3
C[C@@H]1CN([C@@H](C)CO)C(=O)Cc2cc(NC(=O)CCCCCC(=O)Nc3ccccc3N)ccc2O[C@H]1CN(C)C(=O)Nc1ccc(F)cc1 | x | 3.2 | x | -5.7 | -12.8 | 9.0
CN1C(=O)N[C@@H]2c3ccccc3O[C@@]1(C)[C@@H]2CO | x | 2.6 | x | -2.2 | -38.7 | 20.5*
O=C(NNC(=O)c1cccc(C(F)(F)F)c1)c1ccc(-n2cnnn2)cc1 | 92.2* | 0.8 | 0.0 | x | 8.3 | -0.2
COc1ccc(S(=O)(=O)Nc2ccc3c(c2)C(=O)N([C@H](C)CO)C[C@H](C)[C@@H](CN(C)Cc2ccc(C(=O)O)cc2)OCCCC[C@@H](C)O3)cc1 | x | -2.6 | x | 4.1 | 0.1 | 32.6*
C[C@@H](NC(=O)C[C@@H]1CC[C@@H]2[C@H](COC[C@H](O)CN2C(=O)Nc2ccccc2)O1)c1ccccc1 | x | 0.5 | x | 1.7 | -1.4 | 0.9
Cc1ccc2nc3c(cc(C(=O)NCc4ccco4)c(=N)n3C3CCCC3)c(=O)n2c1 | -6.0 | -90.0 | -7.3 | -2.0 | 1.3 | -1.4
O=C(Nc1ccc(N2CCN(C(=O)c3ccco3)CC2)cc1)c1ccccc1 | 15.4 | 3.1 | -3.5 | 19.2* | 0.9 | 1.9
CCCCCCCCCCCCCCCCCCNc1ccn(C2OC(COP(=O)(O)OCC3OC(n4cc(F)c(=O)[nH]c4=O)CC3O)C(O)C2O)c(=O)n1 (centres undefined) | -1.3 | 8.4 | -0.9 | 35.5* | -9.5 | -2.2
CCCC#Cc1ccc2c(c1)[C@@H]1[C@@H](CCN1C(=O)CC1CC1)[C@@H](CO)N2C | x | 0.1 | x | 0.2 | -18.2 | 74.3*
CN(C)CCCNC(=O)C[C@@H]1C=C[C@H](NS(=O)(=O)c2ccccc2)[C@@H](CO)O1 | x | -0.6 | x | 15.4* | -0.8 | -3.9
O=C(CNC(=O)c1ccccc1)OCc1cc(=O)n2cc(Br)ccc2n1 | -4.4 | -6.7 | -2.2 | 5.3 | -3.6 | -1.3
COC(=O)C[C@@H]1OC[C@H](Cc2ccccc2)N1S(=O)(=O)c1ccc(C)cc1 | x | 1.4 | x | 0.4 | 1.0 | 20.6*
Cc1ccccc1-c1cnc2c(c1)C(=O)N([C@@H](C)CO)C[C@H](C)[C@H](CN(C)C(=O)CN(C)C)O2 | x | 1.2 | x | 3.3 | -31.4 | -0.5
Cc1ccccc1NC(=O)C(=O)NNC(=O)COc1ccc2ccccc2c1 | 38.8* | -1.1 | -1.0 | -0.6 | -1.6 | -0.9
SMILES | CAL PDZ FP-1 | ERAP1 HTS inh | CAL PDZ FP-2 | SIRT5 block | S100A4 MyoIIA | DENV2 CPE rescue
O=C(C[C@H]1CC[C@H]2[C@@H](COC[C@H](O)CN2Cc2cccc(C(F)(F)F)c2)O1)NCc1ccncc1 | x | -1.3 | x | 16.6* | -1.7 | -2.7
CCCNC(=O)N(C)C[C@H]1Oc2ncc(C3=CCCC3)cc2C(=O)N([C@H](C)CO)C[C@@H]1C | x | -1.8 | x | 2.2 | -16.9 | 7.8
CC(=O)CCc1ccc(OCC(=O)Nc2cccc(S(=O)(=O)N(C)c3ccccc3)c2)cc1 | -0.1 | 2.0 | -3.2 | 16.9* | 1.8 | 2.8
CCN(CC(=O)NCc1cccs1)C(=O)c1cc(=O)[nH]c2ccccc12 | 73.9* | -0.1 | -0.5 | -2.1 | 2.4 | -2.8
O=C(OCC(=O)N1CCN(C(=O)c2ccco2)CC1)c1cncc(Br)c1 | 35.5* | 1.2 | 0.9 | -6.4 | 11.3 | -2.8
COCC(=O)Nc1ccc2c(c1)C(=O)N(C)[C@@H]1CC[C@@H](CC(=O)NCc3ccc(OC)cc3)O[C@H]1CO2 | x | x | x | x | x | -6.8
CCN(CC(=O)Nc1c(F)cccc1F)C(=O)C1CCN(S(=O)(=O)c2ccc(F)cc2)CC1 | -0.2 | 0.3 | 1.0 | -3.3 | 0.8 | 28.4*
CO[C@H]1CN(C)C(=O)c2ccc(NC(=O)C3CC3)cc2OC[C@H](C)N(C(=O)c2ccccc2)C[C@@H]1C | x | -1.9 | x | 5.7 | 5.9 | 18.2
CC(C)C#Cc1ccc2c(c1)O[C@@H](CN(C)C(=O)Cc1ccccn1)[C@H](C)CN([C@@H](C)CO)S2(=O)=O | x | -1.5 | x | 2.7 | -5.2 | 11.6
COc1cccc(S(=O)(=O)N[C@H]2CC[C@@H](CCn3cc(-c4ccccn4)nn3)O[C@@H]2CO)c1 | x | 0.4 | x | 2.5 | 20.0 | -2.4
CC1Cc2ccccc2N1C(=O)COc1ccc2c(c1)OCO2 (centres undefined) | -1.9 | 30.6* | -2.0 | -1.3 | 1.6 | -8.0
CCNC(=O)C[C@@H]1CC[C@H]2[C@@H](COc3ccc(NS(C)(=O)=O)cc3C(=O)N2C)O1 | x | -0.6 | x | -3.5 | 6.2 | -5.9
COc1ccccc1C#Cc1cnc2c(c1)C(=O)N([C@H](C)CO)C[C@@H](C)[C@@H](CN(C)C(C)=O)O2 | x | -0.1 | x | -1.8 | -19.8 | 5.4

Compound activity as filed in PubChem.
